Assay [1] deals with HEK293. The experiment in a line: Inhibition of TNF-alpha-induced NFkappaB activation in human HEK293 cells assessed as cell survival at 50 uM after 6 hrs by luciferase assay relative to control. In kind it is cell-based.
The subject of assay [2] is HEK293. The experiment in a line: Inhibition of TNF-alpha-induced NFkappaB activation in human HEK293 cells at 50 uM after 6 hrs by luciferase assay relative to control. In kind it is cell-based. In short, it runs like this:
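Cells incubated 6 h with TNFα plus test compound, then luciferase activity measured. Results expressed as percent of TNFα-treated control. Screening concentration 50 μM.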

Assay [3] has as its target T1, Nitric oxide synthase, inducible (Mus musculus) (UniProt P29477).
T1 sequence (whole entry): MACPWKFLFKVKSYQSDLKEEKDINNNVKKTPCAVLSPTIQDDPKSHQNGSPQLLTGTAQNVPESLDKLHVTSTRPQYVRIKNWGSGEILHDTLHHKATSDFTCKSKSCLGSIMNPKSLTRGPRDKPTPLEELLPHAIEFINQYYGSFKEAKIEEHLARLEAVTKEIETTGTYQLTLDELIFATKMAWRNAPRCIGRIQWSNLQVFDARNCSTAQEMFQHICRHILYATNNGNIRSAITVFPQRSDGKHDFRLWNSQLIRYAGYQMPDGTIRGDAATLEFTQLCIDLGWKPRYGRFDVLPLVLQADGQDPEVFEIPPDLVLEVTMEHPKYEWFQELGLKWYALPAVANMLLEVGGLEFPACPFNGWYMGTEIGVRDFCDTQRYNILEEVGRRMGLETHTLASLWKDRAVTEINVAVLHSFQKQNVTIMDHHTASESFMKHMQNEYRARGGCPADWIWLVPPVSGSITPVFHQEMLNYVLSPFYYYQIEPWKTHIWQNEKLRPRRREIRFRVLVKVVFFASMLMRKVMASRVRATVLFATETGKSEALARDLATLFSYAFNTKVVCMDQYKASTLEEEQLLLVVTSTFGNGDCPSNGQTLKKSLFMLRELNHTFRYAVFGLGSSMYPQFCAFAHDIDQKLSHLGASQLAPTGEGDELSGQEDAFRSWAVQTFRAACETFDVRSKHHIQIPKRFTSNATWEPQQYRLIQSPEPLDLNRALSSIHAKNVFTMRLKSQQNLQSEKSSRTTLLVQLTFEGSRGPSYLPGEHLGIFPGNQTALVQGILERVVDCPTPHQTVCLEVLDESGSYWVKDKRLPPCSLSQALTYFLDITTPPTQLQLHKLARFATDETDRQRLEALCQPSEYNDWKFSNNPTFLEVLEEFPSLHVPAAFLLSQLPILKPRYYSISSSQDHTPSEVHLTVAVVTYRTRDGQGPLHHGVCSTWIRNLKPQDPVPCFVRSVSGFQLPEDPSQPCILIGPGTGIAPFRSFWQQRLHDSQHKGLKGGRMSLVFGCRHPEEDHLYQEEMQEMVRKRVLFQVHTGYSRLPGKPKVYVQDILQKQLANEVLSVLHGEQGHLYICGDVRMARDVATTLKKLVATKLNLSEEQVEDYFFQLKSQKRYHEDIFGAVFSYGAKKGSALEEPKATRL
The experiment in a line: Inhibition of iNOS-mediated nitric oxide production in LPS-stimulated mouse RAW 264.7 cells assessed as cell survival at 50 uM pretreated 15 mins before LPS challenge measured after 20 hrs relative to control. In kind it is cell-based. In short, it runs like this:
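RAW 264.7 cells were incubated at 37°C, 5% CO2 for 24 h. They were then exposed to compound for 15 min before LPS (1 μg/mL) was added for 20 h. Cytotoxicity was measured by SRB staining under the same conditions. Survival is expressed as % relative to vehicle-treated controls at 50 μM.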

Assay [4] concerns the target T1, Nitric oxide synthase, inducible (Mus musculus). The experiment in a line: Inhibition of iNOS-mediated nitric oxide production in LPS-stimulated mouse RAW 264.7 cells at 50 uM pretreated 15 mins before LPS challenge measured after 20 hrs relative to control. In kind it is cell-based. The procedure, abridged:
(§1)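 RAW 264.7 cells cultured 24 h at 37°C, then given serially diluted compounds for 15 min before LPS (1 μg/mL) for 20 h. Nitrite in the medium measured with Griess reagent at 540 nm against a sodium nitrite standard curve. Cytotoxicity checked by SRB under the same conditions.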

For assay [5], the target named is NAD(P)H dehydrogenase [quinone] 1 (Mus musculus) (UniProt Q64669). The experiment in a line: Induction of quinone reductase 1 activity in mouse Hepa-1c1c7 cells at 50 uM by MTT assay relative to untreated control. In kind it is cell-based. In short, it runs like this:
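Hepa 1c1c7 murine hepatoma cells treated with compound at 50 μM. QR1 measured by NADPH-dependent, menadiol-mediated reduction of MTT to formazan. Protein measured by crystal violet staining of identical plates. Specific activity is nmol formazan per mg protein per min. Induction ratio is treated versus DMSO-treated control.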
(Tetrazolium dyes change colour on reduction, which living cells bring about.)

The target in assay [6] is T2, Nitric oxide synthase, inducible (Mus musculus, UniProt P29477).
T2 sequence (P29477 whole entry): T1 sequence (whole entry)
The experiment in a line: Inhibition of iNOS-mediated nitric oxide production in LPS-stimulated mouse RAW 264.7 cells pretreated 15 mins before LPS challenge measured after 20 hrs relative to control. In kind it is cell-based. In short, it runs like this: as §1

Assay [7] relates to MCF7. The experiment in a line: Antiproliferative activity against human MCF7 cells after 72 hrs by SRB assay. The format is functional, cell-based. The conditions noted are these: MCF7, 72 h. The procedure, abridged:
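MCF7 cells, 1 × 10^4 per well, plated directly onto compounds and incubated 72 h at 37°C, 5% CO2. Fixed with 10% TCA, stained with 0.4% SRB in 1% acetic acid. Bound dye dissolved in 10 mM Tris pH 10.0, absorbance read at 515 nm. Survival expressed relative to DMSO-treated controls.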
On the technique in general: Sulforhodamine B stains cellular protein and so reports cell mass.

Assay [8] deals with MCF7. The experiment in a line: Antiproliferative activity against human MCF7 cells assessed as survival at 50 uM after 72 hrs by SRB assay relative to control. In kind it is functional. The note with it: MCF7, 72 h, read-out: Survival. The procedure, abridged: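 MCF7 cells (1 × 10^4 per well) were plated onto compound and kept at 37°C, 5% CO2 for 72 h. Cells were fixed in 10% TCA for 30 min and stained with 0.4% SRB in 1% acetic acid for 30 min. Bound dye was dissolved in 10 mM Tris (pH 10.0) and read at 515 nm. Survival is given as % of DMSO-treated controls, screened at 50 μM.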

Assay [9] deals with NAD(P)H dehydrogenase [quinone] 1 (Mus musculus) (UniProt Q64669). The experiment in a line: Induction of quinone reductase 1 activity in mouse Hepa-1c1c7 cells assessed as cell survival at 50 uM by MTT assay relative to control. The format is cell-based.
The target in assay [10] is T3, Aromatase (Homo sapiens, UniProt P11511).
T3 sequence (P11511 whole entry): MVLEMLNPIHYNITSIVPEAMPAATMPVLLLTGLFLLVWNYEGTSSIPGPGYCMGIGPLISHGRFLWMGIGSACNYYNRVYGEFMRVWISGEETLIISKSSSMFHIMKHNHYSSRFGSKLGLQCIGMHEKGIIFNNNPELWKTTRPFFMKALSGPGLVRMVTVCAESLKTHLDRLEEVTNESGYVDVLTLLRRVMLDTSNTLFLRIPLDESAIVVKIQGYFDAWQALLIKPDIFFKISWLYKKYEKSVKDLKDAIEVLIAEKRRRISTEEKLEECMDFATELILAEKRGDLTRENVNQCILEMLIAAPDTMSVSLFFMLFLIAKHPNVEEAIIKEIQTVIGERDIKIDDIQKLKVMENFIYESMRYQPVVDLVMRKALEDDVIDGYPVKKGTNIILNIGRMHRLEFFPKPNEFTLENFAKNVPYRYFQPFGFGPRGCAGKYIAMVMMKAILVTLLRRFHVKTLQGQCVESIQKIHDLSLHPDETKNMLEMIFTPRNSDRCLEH
The experiment in a line: Inhibition of aromatase at 50 uM after 10 mins preincubation by plate reader relative to control. The procedure, abridged: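 CYP19 enzyme. Compound pre-incubated 10 min with an NADPH-regenerating system (NADP+, glucose 6-phosphate, G6PDH, MgCl2, albumin) in 50 mM potassium phosphate pH 7.4. Enzyme and 0.4 μM dibenzylfluorescein substrate then added, 30 min at 37 °C. Quenched with 2 N NaOH and incubated a further 2 h at 37 °C. Fluorescence read at ex 485/em 530 nm. Compound tested at 50 μM.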

The target of assay [11] is T3, Aromatase. The experiment in a line: Inhibition of aromatase after 10 mins preincubation by plate reader relative to control.

Sequence of NAD(P)H dehydrogenase [quinone] 1 (Mus musculus) (Q64669 whole entry): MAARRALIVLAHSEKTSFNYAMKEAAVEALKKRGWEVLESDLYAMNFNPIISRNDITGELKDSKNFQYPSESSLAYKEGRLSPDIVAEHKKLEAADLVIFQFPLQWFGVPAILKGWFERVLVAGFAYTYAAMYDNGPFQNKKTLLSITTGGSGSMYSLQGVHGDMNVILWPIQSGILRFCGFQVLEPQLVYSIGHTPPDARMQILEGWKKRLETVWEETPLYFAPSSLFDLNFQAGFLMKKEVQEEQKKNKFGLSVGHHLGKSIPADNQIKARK

As usually defined, the inhibition is the share of the control response that was lost under treatment. As a reminder, the IC50 is the point on the concentration scale where inhibition reaches its midpoint. For `COC(=O)[C@@H]1Cc2c([nH]c3ccccc23)CN1S(=O)(=O)c1ccc(C)cc1`, the Survival amounted to 171% in the assay with HEK293 [1], 116% in assay [3] and 61% in [9]. The inhibition in the assay with HEK293 [2] turned out to be 6%; in assay [4], 73.8%. Further, the Ratio in [5] was 1.3. The IC50 came out at 22.6 µM in [6], 37 µM in the assay on MCF7 [7] and 63.2 µM at Aromatase [11]. In addition, in the assay on MCF7 [8], the viability at 50 µM came to 19%. At Aromatase [10], this compound yielded an inhibition at 50 µM of 41.7%.

Source of the values: ChEMBL document CHEMBL1914395, “Design, synthesis, and biological evaluation of callophycin A and analogues as potential chemopreventive and anticancer agents” (Bioorg Med Chem, 2011).
